Source: the EternaBench riboswitch data

Test system: MS2 coat protein
Experiment: apparent Kd, MS2 coat protein; higher = weaker binding; RNA-MaP array; FMN 200 µM where present
How it was run: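 Each design was made on Illumina sequencing-chip clusters by stalled E. coli RNA polymerase and titrated with SNAP-549-labelled MS2 coat protein from 0.7 or 1.5 nM, doubling to 3 µM, in the absence and then the presence of constant ligand. The buffer was 100 mM Tris-HCl pH 7.5, 80 mM KCl, 4 mM MgCl2, BSA, DTT, yeast tRNA and Tween-20. The apparent Kd is the median of filtered per-cluster fits of binding curves, with green signal normalised to red-channel RNA signal and control-cluster median Fmax.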

[1] = designed as: OFF switch for flavin mononucleotide, no ligand
[2] = ligand present: flavin mononucleotide, designed as: OFF switch for flavin mononucleotide
[3] = designed as: ON switch for flavin mononucleotide, no ligand
[4] = ligand present: flavin mononucleotide, designed as: ON switch for flavin mononucleotide

| Sequence | apparent Kd [1] [µM] | apparent Kd [2] [µM] | apparent Kd [3] [µM] | apparent Kd [4] [µM] |
| --- | --- | --- | --- | --- |
| CUCAUGUCAGGAUAUUAAGUCCGUAGCCUAUGGCUGCAACAUGAGAAGGGACAUGAGGAUCACCCAUGUCGGGA | 0.0475 | 0.0767 | – | – |
| UGACUAGCAAUGUAUCGAAAGAUCACAUGAGGAUCACCCAUGUAGGAUAUGAGCAGAAAAUCUGCUCAGAAGGACAUGCUAGUC | 0.00588 | 0.00604 | – | – |
| AUAAAACAAAACCACACAUGAGGAUCACCCAUGUCAAGAUUACAGGAUAUCCAGCAGAGAUGCAUGGAGAAGGGUGAUCCCAAA | – | – | 0.0371 | 0.0565 |
| CGCACUAAACAUGAGGAUCACCCAUGUAACUAAGAGCUAGUCAGAAGGCAUAAUUAGUGAAUUAAUGAGGAUAUGAAUAGUGCG | – | – | 0.157 | 0.0622 |
| AGCACGUCAGGAUAUCUGAUGUCUAACUUCGGUUAGACAUCAGAGAAGGGACAUGAGGAUCACCCAUGUGCAAA | 0.0606 | 0.0779 | – | – |
| GUCAGCUCGUGAGGAUAUACAACACUGCUUCGGCAGUGUAUUAAGAUCACAUGAGGAUCACCCAUGUAGAAGGCACGACCUGAU | 0.0141 | 0.257 | – | – |
| AAACACGGACAUGAGGAUCACCCAUGUGGCGAAAGCCUUGGGAGAAGGCAGUAUGCAAAGCAUUCUGAGGAUAUCCAUACCGUG | – | – | 0.0184 | 0.00663 |
| GUCGGAAACGACAAAAGUAUGGAUCCAGAAGGCAUGAAACAUGAGGAUCACCCAUGUCAAAGAUAUGAGGAUAUGGAUCCAUAC | – | – | 0.00464 | 0.00401 |
| CGAUUAUUGAUCCAUUUUUACAACAUGAGGAUCACCCAUGUGCAGGAUAUCGUGGUGAUUAACUACGAGAAGGGCAAAUUCACG | 0.123 | 0.22 | – | – |
| AGUACUACAGGAUAUACAUGAAUGAUAAUCAUUACCCUUAUACAUGAGGAUCACCCAUGUAGAAGGGUAGUACA | 0.0164 | 0.02 | – | – |
| AAGAAACAUGAGGAUCACCCAUGUCACCUCACACGAGGAUAUCUGAAUCGAUUAGAUUACGGAGAAGGCGUGAUAA | – | – | 0.0275 | 0.0206 |
| GAUUCGGGAGGAUAUACAUGAGGAUCACCCAUGUAUAUAUAAUAUAUUAAAUUAUCAUGUAGAAGGUUUGGGUC | 0.0243 | 0.0234 | – | – |
| UCCGAAUCGUAGAAGGGUGACAUGAGGAUCACCCAUGUGCAGCAGCCGUGAACGGCCAUGCUGCCACAGGAUAUACGAUGGAGU | – | – | 0.0411 | 0.0562 |
| AGCUGUGGCCGAGGAUAUCUAUCUUCAAUAACCGAAAUAUAAUCGGACAUGAGGAUCACCCAUGUAGAGAAGGCGGUCUCAGCA | 0.0336 | 0.0845 | – | – |
| UAUUUAUAAUAUUUUAACAUGAGGAUCACCCAUGUCGCUAGACAGGAUAUAUUUUAUUUGUUUAAGUAGAAGGGUCAUAGAUUU | – | – | 0.175 | 0.145 |
| AGUGUCAUCGAGAAGGCCUCAUGAACAUGAGGAUCACCCAUGUAAUAUGGGAGGAUAUCGAUGAUACAGCUACGUUUCGUAGCA | – | – | 0.0514 | 0.0339 |
| GGCGAACGGGCUAACAUGAGGAUCACCCAUGUGGACUCAUGGUAGGAUAUGCUGUACAAAGUACAGCAGAAGGGCCGGUGAGCC | – | – | 0.142 | 0.445 |
| AAAACCAGAGGAUAUGCGCAUAGAUCAGACUUUGUUUCUUAACAUGAGGAUCACCCAUGUAGAAGGCUGUAAAA | 0.0173 | 0.0155 | – | – |
| AAAAUAAGAACAGGAUAUGUGGGUUCGAAGAGCAAAACUCUCCACAUGAGGAUCACCCAUGUGCCACAGAAGGGUUCGGGUGAU | – | – | 0.0669 | 0.0124 |
| AAACAAGGAUCAGGAUAUGUGAAAGUAGACCGACAUGAGGAUCACCCAUGUACGACAAGACUCGUACAGAAGGGAUGCACAUGA | – | – | 0.0733 | 0.165 |
| ACGCGAUGGGAGAAGGUACUUUAAGAAUUUUACACAUGAGGAUCACCCAUGUAAGGAUAUCCCAUCGUUAAAUAUUAUACAGCA | 0.00656 | 0.00577 | – | – |

| Sequence | apparent Kd [1] [µM] | apparent Kd [2] [µM] | apparent Kd [3] [µM] | apparent Kd [4] [µM] |
| --- | --- | --- | --- | --- |
| GCGGCUCACAUGAGGAUCACCCAUGUUCGCAUAUUGUGAAACAGAAGGCGGACUCAGCGAUGGGCCGAGGAUAUGUUUCCCACA | – | – | 0.124 | 0.0258 |
| GUCAGCUCGUGAGGAUAUACAACACGGCUUCGGCAGUGUAUUAAGAUCACAUGAGGAUCACCCAUGUAGAAGGCACGAGCUGAU | 0.0139 | 0.2 | – | – |
| AGCUAGUGAGGAUAUACGAACAUGUCAAAAGACGUGAAUAAACAUGAGGAUCACCCAUGUAGAAGGCACUAGCA | 0.0175 | 0.0162 | – | – |
| AUUCCUAGUGUUAGGAUAUGCGACGGGUGACCGUUGCAGAAGGAACAUGAGGAUCACCCAUGUUUAAUAAAAUC | 0.0156 | 0.0807 | – | – |
| GUAAAGUGAGGAUAUGGUAAAUUAAUUAUUUAUUAAUUAAUCCAGAAGGCACAUGAGGAUCACCCAUGUAAAUG | 0.0312 | 0.0561 | – | – |
| GUAGGAAUCACAGGAUAUGCAUGCGCCGCUUCGUUCUACAUGAGGAUCACCCAUGUGUGGUCCGUGUAGAAGGGUGUUUGCUAC | – | – | 0.0339 | 0.0116 |
| CCUUCUCGUGUCAGGAUAUCCACUCAUCGAAAUUAGGAGAAGGGACAUGAGGAUCACCCAUGUAUACAUGCCAG | 0.073 | 0.102 | – | – |
| CAGUACUGAGGAUAUACAUGAGGAUCACCCAUGUGUUCCAGCUAGGAAACUAGCAAAAUUAGAAGGCAGUACUG | 0.0117 | 0.0207 | – | – |
| AGAGACCUCACAGGAUAUGCUGGACUUUGUCCAGCAGAAGGGUGAUAACAUGAGGAUCACCCAUGUAUGGUCUCCAAAUUUAAU | – | – | 1.11 | 0.131 |
| AAUAUGUUAGGAUAUGCGAAGUCAGGACACACACUGACGAAGCAGAAGGAACAUGAGGAUCACCCAUGUAAAAA | 0.0273 | 0.0314 | – | – |
| GUCAGCUCGUGAGGAUAUACAACACUGCCUCGGCAGUGUAUUAAGAUCACAUGAGGAUCACCCAUGUAGAAGGCACGAGCUGAU | 0.0134 | 0.214 | – | – |
| GCGAUUUUGUAAGGAUAUACUCGAGUUUUAAGAGUAGAAGGUACUUACAUGAGGAUCACCCAUGUCUAACGAAAUACUAGUCGC | – | – | 0.0105 | 0.00844 |
| GGGUUCAUGUAAGGAUAUGUAUUGUUAAUCGGAGCAGAAGGUACAUGAGGAUCACCCAUGUCAACCUAGAGCAGGGCUUUUUAG | 0.027 | 0.11 | – | – |
| UUAUCUUGUCAAGGAUAUGUAGUAUUGAUCUGAAAACAUGAGGAUCACCCAUGUAUACGGUGGGAACAGAAGGUGAAUGUUGAA | 0.679 | 0.67 | – | – |
| GUGUCCUUAGGAUAUGUUGAGUUAUACAUGAGGAUCACCCAUGUUCCUCGGUAUUGGUCCAUAGAAGGAAGGUUGC | 0.346 | 0.337 | – | – |
| UGGUACUAGGGAGGAUAUGGGAAGAUACAUGAGGAUCACCCAUGUUUAAGAUUGCCGAGAGGCAACUAGAAGGCCCUAGUACCU | – | – | 1.12 | 0.13 |
| AGAUCGAGUGUGAGGAUAUUGACCGGACGACCCAUCGAGAAGGCACAUGAGGAUCACCCAUGUGAUUCGGCUCA | 0.0177 | 0.0264 | – | – |
| ACAUGGAAUACAGGAUAUGUAAGUUUUAAGUAGAUUGGUUAUUACUUUACUACAGAAGGGUAAUACAUGAGGAUCACCCAUGUA | – | – | 0.0169 | 0.0122 |
| UGGUACCAGGGAGGAUAUGGGAAGAUACAUGAGGAUCACCCAUGUUUAAGAAUGCCGAGAGGCAACUAGAAGGCCCUAGUACCU | – | – | 0.338 | 0.019 |
| ACUUGUAAGCAGAAGGCAGUCAUUAUAUUCAUCAUGUAGACAUGAGGAUCACCCAUGUAGAGUACUGAGGAUAUGCAUCGAUAG | 0.00641 | 0.00885 | – | – |
| CUGCCACAUGAGGAUCACCCAUGUGAGGAUAUGGCCUGUUUGGCGUGUGCUGGCUCUGUCAGAAGGCGCGUGGG | 0.0241 | 0.0339 | – | – |
